{"data": "Published values gathered from unrelated publications", "organism": "Severe acute respiratory syndrome coronavirus 2", "note": "Compare with care: the assays were run in different laboratories."}
{"SMILES": "CC1=C(C/C=C(\\C)CC/C=C(\\C)Cc2ccc(F)cc2)C(=O)c2ccccc2C1=O", "effect on": "viral replication", "mode": "inhibitor", "cells": "VeroE6/TMPRSS2", "concentration": "100 µM", "time": "72 h", "inhibition [%]": 45}
{"SMILES": "OC[C@H]1O[C@@H](O[C@@H]2[C@@H](CO)OC(O)(CO)[C@H]2O)[C@H](O)[C@@H](O)[C@H]1O (mixture of isomers)", "effect on": "viral replication", "cells": "Vero C1008", "concentration": "50 µM", "inhibition [%]": 3}
{"SMILES": "CC1=C(C/C=C(\\C)CC/C=C(\\C)Cc2ccc(F)c3ccccc23)C(=O)c2ccccc2C1=O", "effect on": "viral replication", "mode": "inhibitor", "cells": "VeroE6/TMPRSS2", "concentration": "100 µM", "time": "72 h", "inhibition [%]": 43}
{"SMILES": "CC(C)CC(NC(=O)OCc1ccccc1)C(=O)NC(C(=O)NCC(=O)C=[N+]=[N-])C(C)C (stereo not shown)", "effect on": "viral replication", "mode": "inhibitor", "cells": "Vero C1008", "concentration": "1 µM", "inhibition [%]": 95.8}
{"SMILES": "CC(C)=CCc1c(O)ccc(C(=O)/C=C/c2ccc(O)cc2)c1O", "effect on": "cytopathic effect", "cells": "Vero C1008", "concentration": "25 µM", "inhibition [%]": 0}
{"SMILES": "Cc1ccc(NC(=O)c2cc3c(=O)n4cccc(C)c4nc3n2C)cc1Cl", "effect on": "viral replication", "cells": "Vero", "concentration": "1 µM", "inhibition [%]": 87.3}
{"SMILES": "COc1ccc(C[C@@H]2c3cc(Oc4cc(C[C@@H]5c6cc(O)c(OC)cc6CCN5C)ccc4O)c(OC)cc3CCN2C)cc1", "effect on": "cytopathic effect", "mode": "inhibitor", "cells": "Vero C1008", "concentration": "25 µM", "inhibition [%]": 0}
{"SMILES": "C[C@@H]1O[C@@H](O[C@H]2[C@H](O[C@H]3CC[C@]4(C)[C@H]5CC=C6[C@@H]7CC(C)(C)CC[C@]7(C(=O)OCc7ccccc7)CC[C@@]6(C)[C@]5(C)CC[C@H]4C3(C)C)O[C@H](CO)[C@@H](O[C@@H]3O[C@@H](C)[C@H](O)[C@@H](O)[C@H]3O)[C@@H]2O)[C@H](O)[C@H](O)[C@H]1O", "effect on": "viral replication", "cells": "293T/ACE2", "concentration": "20 µM", "inhibition [%]": 83.6}
{"SMILES": "CCCc1c(C(C)C)cc(C(C)C)c(C(C)O)c1-c1ccc(F)cc1 (stereo not shown)", "effect on": "viral replication", "mode": "inhibitor", "cells": "Vero C1008", "concentration": "1 µM", "inhibition [%]": 52.8}
{"SMILES": "Oc1c(Cl)cc(Cl)c2cccnc12", "effect on": "viral replication", "mode": "inhibitor", "cells": "Vero C1008", "concentration": "30 µM", "inhibition [%]": 89.8}
{"SMILES": "CC1=C(/C=C/C(C)=C/C=C/C(C)=C/C(=O)O)C(C)(C)CCC1", "effect on": "viral replication", "mode": "inhibitor", "cells": "Vero C1008", "concentration": "1 µM", "inhibition [%]": 42.1}
{"SMILES": "COc1c2ccoc2c(OCC=C(C)C)c2oc(=O)ccc12", "effect on": "viral replication", "mode": "inhibitor", "cells": "Calu-3", "concentration": "50 µM", "inhibition [%]": 96}
{"SMILES": "COCC(=O)Nc1c(I)c(C(=O)NCC(O)CO)c(I)c(C(=O)N(C)CC(O)CO)c1I (stereo not shown)", "effect on": "viral replication", "cells": "Vero C1008", "concentration": "50 µM", "inhibition [%]": 2}
{"SMILES": "COc1cc(F)cc2c1-c1ccc(F)cc1C21NC(=O)NC1=O (stereo not shown)", "effect on": "viral replication", "mode": "inhibitor", "cells": "Vero C1008", "concentration": "1 µM", "inhibition [%]": 52}
{"SMILES": "O=C(Nc1ccccc1F)c1cc2c(=O)n3ccccc3nc2n1Cc1ccccc1", "effect on": "viral replication", "cells": "Vero", "concentration": "1 µM", "inhibition [%]": 92.3}
{"SMILES": "Oc1c(Br)cc(Cl)c2cccnc12", "effect on": "viral replication", "mode": "inhibitor", "cells": "Vero C1008", "concentration": "30 µM", "inhibition [%]": "~103"}
{"SMILES": "Cn1c(C(=O)Nc2ccc(Cl)cc2)cc2c(=O)n3ccccc3nc21", "effect on": "viral replication", "cells": "Vero", "concentration": "0.1 µM", "inhibition [%]": 37.7}
{"SMILES": "CC1=C(C/C=C(\\C)CC/C=C(\\C)Cc2cccc3ccccc23)C(=O)c2ccccc2C1=O", "effect on": "viral replication", "mode": "inhibitor", "cells": "VeroE6/TMPRSS2", "concentration": "100 µM", "time": "72 h", "inhibition [%]": 48}
{"SMILES": "CCC(CC)COC(=O)[C@H](C)N[P@](=O)(OC[C@H]1O[C@@](C#N)(c2ccc3c(N)ncnn23)[C@H](O)[C@@H]1O)Oc1ccccc1", "effect on": "viral replication", "mode": "inhibitor", "cells": "Vero C1008", "concentration": "0.8 µM", "inhibition [%]": 20}
{"SMILES": "CCC(CC)COC(=O)[C@H](C)N[P@](=O)(OC[C@H]1O[C@@](C#N)(c2ccc3c(N)ncnn23)[C@H](O)[C@@H]1O)Oc1ccccc1", "effect on": "viral replication", "cells": "Vero", "concentration": "1 nM", "inhibition [%]": 14.8}
{"SMILES": "CC[C@H](C)[C@@H]1NC(=O)[C@@H](C)NC(=O)[C@H](C(C)C)NC(=O)C[C@H](/C=C/c2ccccc2)OC(=O)[C@H](C(C)C)NC1=O", "effect on": "viral replication", "mode": "inhibitor", "cells": "Calu-3", "concentration": "50 µM", "inhibition [%]": 3.01}
{"SMILES": "O=C(O[C@@H]1Cc2c(O)cc(O)cc2O[C@@H]1c1cc(O)c(O)c(O)c1)c1cc(O)c(O)c(O)c1", "effect on": "cytopathic effect", "mode": "inhibitor", "cells": "Vero C1008", "concentration": "6.25 µM", "inhibition [%]": 0}
{"SMILES": "COC(=O)C[C@@H]1OO[C@@](C)(/C(C)=C/C=C/Cc2ccccc2)C[C@H]1C", "effect on": "viral replication", "mode": "inhibitor", "cells": "Calu-3", "concentration": "50 µM", "inhibition [%]": 4.15}
{"SMILES": "C=C[C@@](C)(/C=C/c1ccc(O)cc1)CCC=C(C)C", "effect on": "cytopathic effect", "cells": "Vero C1008", "concentration": "100 µM", "inhibition [%]": 0}
{"SMILES": "C[C@@H]1O[C@@H](OC[C@H]2O[C@@H](Oc3c(-c4ccc(OCCO)c(OCCO)c4)oc4cc(OCCO)cc(O)c4c3=O)[C@H](O)[C@@H](O)[C@@H]2O)[C@H](O)[C@H](O)[C@H]1O", "effect on": "viral replication", "cells": "Vero C1008", "concentration": "50 µM", "inhibition [%]": 3}
{"SMILES": "Cc1cccn2c(=O)c3cc(C(=O)Nc4ccc(N(C)C)cc4)n(C)c3nc12", "effect on": "viral replication", "cells": "Vero", "concentration": "10 µM", "inhibition [%]": 94.2}
{"SMILES": "CC1(C)CCC(C)(C)c2cc(C#Cc3ccc(C(=O)O)cc3)ccc21", "effect on": "viral replication", "mode": "inhibitor", "cells": "Vero C1008", "concentration": "1 µM", "inhibition [%]": 56.1}
{"SMILES": "CN=c1nc(-c2ccc(OC)c(OC)c2)n(-c2ccc(F)cc2)s1", "effect on": "viral replication", "mode": "inhibitor", "technique": "qPCR", "cells": "Vero C1008", "concentration": "50 µM", "time": "24 h", "inhibition [%]": 21.5}
{"SMILES": "Cn1c(C(=O)Nc2ccc3c(c2)OCCO3)cc2c(=O)n3ccccc3nc21", "effect on": "viral replication", "cells": "Vero", "concentration": "10 nM", "inhibition [%]": 8}
{"SMILES": "C/C=C(/C)C(=O)O[C@H]1C(C)=C[C@]23C(=O)[C@@H](C=C(CO)[C@@H](O)[C@]12O)[C@H]1[C@@H](C[C@H]3C)C1(C)C", "effect on": "viral replication", "mode": "inhibitor", "cells": "Vero C1008", "concentration": "1 µM", "inhibition [%]": 47.4}
{"SMILES": "CC(=O)c1cccc(NC(=O)c2cc3c(=O)n4ccccc4nc3n2C)c1", "effect on": "viral replication", "cells": "Vero", "concentration": "10 µM", "inhibition [%]": 96.4}
{"SMILES": "O=C(/C=C/c1ccc(O)c(O)c1/C=C/c1ccc(O)c(O)c1)O[C@H](Cc1ccc(O)c(O)c1)C(=O)O", "effect on": "cytopathic effect", "mode": "inhibitor", "cells": "Vero C1008", "concentration": "3.125 µM", "inhibition [%]": 0}
{"SMILES": "CC1CCC2c3c(c4ccccc4n3Cc3ccccc3)CCN2C1 (stereo not shown)", "effect on": "viral replication", "mode": "inhibitor", "cells": "Vero C1008", "concentration": "1 µM", "inhibition [%]": 54.3}
{"SMILES": "COc1cc(-c2cc3c(c(=O)o2)C[C@]2(O)[C@@]4(C)C(=O)C=CC(C)(C)[C@]4(O)CC[C@@]2(C)O3)cc(OC)c1OC", "effect on": "viral replication", "mode": "inhibitor", "cells": "Calu-3", "concentration": "50 µM", "inhibition [%]": 101}
